From ChEMBL document CHEMBL1156769, “9-Arylpurines as a novel class of enterovirus inhibitors” (J Med Chem, 2010)

Tests used:
[1] = Cytotoxicity against human MRC5 cells after 3 days by MTS assay; type: cell-based
Summary of the method: (§1)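 Uninfected cultures in the antiviral-assay setup were exposed to serial compound dilutions for three days at 37 °C. Viability was read by the MTS method. CC50, the concentration inhibiting cell proliferation by 50%, was obtained by linear interpolation; mean ± SD of at least three independent experiments.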

[2] = Cytotoxicity against human HeLa cells after 3 days by MTS assay; type: cell-based; summary of the method: as §1
Coxsackievirus B3 = test: Antiviral activity against Coxsackievirus B3 infected in african green monkey Vero cells assessed as reduction of virus-induced cytopathic effect after 3 days by MTS assay; type: functional, organism-based; conditions: Enterovirus B, 72 h
Summary of the method: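 CPE-reduction assay in confluent Vero cells. Serial compound dilutions and 100 CCID50 of CVB3 were added, then incubated 3 days at 37 °C until complete CPE in the virus control. Optical density after MTS/PMS was read at 498 nm relative to uninfected untreated cells. EC50 was interpolated linearly; mean ± SD of at least three independent experiments.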

[3] = Cytotoxicity against african green monkey Vero cells after 3 days by Cell titer glo luminescent assay; type: cell-based; conditions: chlorocebus sabaeus
Summary of the method: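 Uninfected Vero cells were incubated with serial compound dilutions for three days at 37 °C, using the same setup as the antiviral assay. Survival was measured with the CellTiter-Glo luminescent viability assay. CC50 (50% inhibition of proliferation) was determined by linear interpolation; mean ± SD of at least three independent experiments.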

[4] = Cytotoxicity against african green monkey Vero cells after 3 days by MTS assay; type: cell-based; conditions: chlorocebus sabaeus; summary of the method: as §1
[5] = Antiviral activity against Coxsackievirus A16 G10 infected in human MRC5 cells assessed as reduction of virus induced cytopathic effect after 3 days by MTS assay; type: functional, cell-based, Human coxsackievirus A16 (strain G-10); conditions: Enterovirus A, MRC5, 72 h
Summary of the method: (§2)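 Confluent MRC-5 monolayers received serial compound dilutions plus 100 CCID50 of virus and were incubated 3 days at 37 °C, until full CPE appeared in the untreated virus control. Viability was read by MTS/PMS at 498 nm and compared with uninfected, compound-free cells. EC50 (50% CPE inhibition) was obtained by linear interpolation; mean ± SD of at least three independent experiments.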

[6] = Antiviral activity against Enterovirus 71 BrCr infected in human RD cells assessed as reduction of virus induced cytopathic effect after 3 days by MTS assay; type: functional, cell-based, Human enterovirus 71 (strain BRCR); conditions: Enterovirus A, 72 h
Summary of the method: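 Virus was cultured in RD cells at 37 °C. Confluent cells were given serial compound dilutions with 100 CCID50 of virus for 3 days, until complete CPE in untreated infected controls. Cell viability was measured by MTS/PMS absorbance at 498 nm. EC50 was derived by linear interpolation; mean ± SD of at least three independent experiments.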

[7] = Antiviral activity against Coxsackie virus A21 Coe infected in human MRC5 cells assessed as reduction of virus induced cytopathic effect after 3 days by MTS assay; type: functional, cell-based, Human coxsackievirus A21 (strain Coe); conditions: Enterovirus C, MRC5, 72 h
Summary of the method: (§3)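 Confluent MRC-5 monolayers were cultured at 37 °C and given serial compound dilutions plus 100 CCID₅₀ virus. EC₅₀ (50% CPE inhibition) was found by linear interpolation. Values are the mean ± SD of at least three independent experiments.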

Poliovirus 1 = test: Antiviral activity against Poliovirus1 sabin infected in Vero cells assessed as reduction of virus induced cytopathic effect after 3 days by MTS assay; type: functional, cell-based; conditions: Enterovirus C, 72 h
Summary of the method: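 Vero cells were grown to confluence at 37 °C and then given serial compound dilutions together with 100 CCID₅₀ virus. After 3 days, once virus controls reached full CPE, cell viability was measured by MTS/PMS as absorbance at 498 nm, relative to uninfected untreated wells. EC₅₀ was interpolated linearly as the concentration giving 50% CPE inhibition. Results are the mean ± SD of three or more independent experiments.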

[8] = Antiviral activity against Echovirus 9 Hill assessed as reduction of virus-induced cytopathic effect after 3 days by MTS assay; type: functional, Echovirus 9 (strain Hill); summary of the method: as §2
rhinovirus B14 = test: Antiviral activity against Rhinovirus 14 infected in human HeLa-R cells assessed as reduction of virus induced cytopathic effect after 3 days by MTS assay; type: functional, organism-based; conditions: Rhinovirus B, 72 h
Summary of the method: (§4)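 Rhinoviruses were cultured in HeLa R cells at 35 °C. Confluent cells received serial compound dilutions and 100 CCID50 of virus until complete CPE developed in the virus control. Survival was quantified by MTS/PMS at 498 nm versus uninfected compound-free cells. EC50 was calculated by linear interpolation; mean ± SD of at least three independent experiments.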

[9] = Antiviral activity against Echovirus 11 Gregory assessed as reduction of virus-induced cytopathic effect after 3 days by MTS assay; type: functional, Echovirus 11 (strain Gregory); summary of the method: as §2
Coxsackievirus A24 = test: Antiviral activity against Coxsackie virus A24 infected in human MRC5 cells assessed as reduction of virus induced cytopathic effect after 3 days by MTS assay; type: functional, organism-based; conditions: Enterovirus C, MRC5, 72 h; summary of the method: as §3
rhinovirus A2 = test: Antiviral activity against Rhinovirus 2 infected in human HeLa-R cells assessed as reduction of virus induced cytopathic effect after 3 days by MTS assay; type: functional, organism-based; conditions: Rhinovirus A, 72 h; summary of the method: as §4

Row | SMILES | EC50 (Coxsackievirus B3) | EC90 (Coxsackievirus B3) | CC50 at 72 h [4] | further results
1 | OCc1cccc(-n2cnc3c(Cl)ncnc32)c1 | 14.2 µM | 30 µM | > 100 µM | CC50 at 72 h [1]: 229 µM; CC50 at 72 h [2]: 175 µM; CC50 at 72 h [3]: 200 µM
2 | Cc1ncnc2c1ncn2-c1cccc(CO)c1 | > 100 µM |  | > 100 µM | 
3 | CC(C)COc1ccc(-n2cnc3c(Cl)ncnc32)cc1 | > 100 µM |  | > 100 µM | 
4 | CC(=O)c1cccc(-n2nnc3c(Cl)ncnc32)c1 | > 44 µM |  | 44 µM | 
5 | Cc1nc(Cl)c2ncn(-c3cccc(C(C)(C)O)c3)c2n1 | 8 µM | 7.4 µM | > 100 µM | CC50 at 72 h [1]: > 250 µM; CC50 at 72 h [2]: > 250 µM; CC50 at 72 h [3]: > 250 µM
6 | COc1cccc(Cn2cnc3ncnc(Cl)c32)c1 | 75 µM | > 100 µM | > 100 µM | 
7 | O=C(c1ccccc1)c1ccc(-n2cnc3c(Cl)ncnc32)cc1 | 67 µM | 85 µM | > 100 µM | 
8 | CC(=O)c1cc(-n2cnc3c(Cl)ncnc32)ccc1F | 9.3 µM | 15 µM | > 100 µM | 
9 | Clc1ncnc2c1ncn2-c1ccc2c(c1)OCO2 | > 100 µM |  | > 100 µM | 
10 | CNc1ncnc2c1ncn2-c1cccc(CO)c1 | > 100 µM |  | > 100 µM | 
11 | OCc1ccc(-n2cnc3c(Cl)ncnc32)cc1 | 11 µM | 20 µM | > 100 µM | 
12 | CC(=O)c1cccc(-n2cnc3c(Cl)ncnc32)c1 | 7.3 µM | 9.1 µM | > 100 µM | EC50 [5]: 2.7 µM; EC50 [6]: > 100 µM; EC50 [7]: 4.5 µM; EC50 (Poliovirus 1): > 100 µM; EC50 [8]: 3.3 µM; CC50 at 72 h [1]: 238 µM; CC50 at 72 h [2]: 144 µM; EC50 (rhinovirus B14): > 100 µM; CC50 at 72 h [3]: > 250 µM; EC50 [9]: > 100 µM; EC50 (Coxsackievirus A24): 2.7 µM; EC50 (rhinovirus A2): > 100 µM
13 | Nc1nc(Cl)c2ncn(-c3cccc(CO)c3)c2n1 | 17 µM | 25 µM | > 100 µM | 
14 | COc1ccc(C(C)=O)cc1-n1cnc2c(Cl)nc(C)nc21 | > 100 µM |  | > 100 µM | 
15 | OCc1cccc(-n2cnc3c(Br)ncnc32)c1 | 22 µM | 29 µM | > 100 µM | 
16 | CC(=O)c1cccc(Nc2ncnc(Cl)c2N)c1 | > 100 µM |  | > 100 µM | 
17 | CC(=O)c1cccc(Nc2nc(C)nc(Cl)c2N)c1 | > 100 µM |  | > 100 µM | 
18 | CC(=O)c1cccc(-n2c(C)nc3c(Cl)ncnc32)c1 | 12.2 µM | 22 µM | > 100 µM | 

Row | SMILES | EC50 (Coxsackievirus B3) | EC90 (Coxsackievirus B3) | CC50 at 72 h [4] | further results
19 | CC(=O)c1cccc(-n2cnc3c(Cl)nc(C)nc32)c1 | 8.7 µM | 14 µM | > 100 µM | 
20 | CC(=O)c1cccc(-n2c(C)nc3c(Cl)nc(C)nc32)c1 | 11 µM | 15 µM | > 100 µM | 
21 | CC(=O)c1cccc(-n2c(=O)[nH]c3c(Cl)ncnc32)c1 | 9.3 µM | 18 µM | > 100 µM | 
22 | OCc1cccc(-n2cnc3c(Cl)nc(Cl)nc32)c1 | > 8.8 µM |  | 8.8 µM | 
23 | OCc1cccc(-n2cnc3cncnc32)c1 | > 100 µM |  | > 100 µM | 
24 | CC(=O)c1ccc(-n2cnc3c(Cl)ncnc32)cc1 | 35.3 µM | 51 µM | > 100 µM | 
25 | COC(=O)c1cccc(-n2cnc3c(Cl)ncnc32)c1 | 11.1 µM | 22 µM | > 100 µM | 
26 | CC(=O)c1cccc(-n2c(=O)[nH]c3c(Cl)nc(C)nc32)c1 | 6.7 µM | 10 µM | > 100 µM | CC50 at 72 h [1]: > 250 µM; CC50 at 72 h [2]: > 250 µM; CC50 at 72 h [3]: > 250 µM
27 | COc1ncnc2c1ncn2-c1cccc(CO)c1 | > 100 µM |  | > 100 µM | 
28 | COc1cccc(Cn2cnc3c(Cl)ncnc32)c1 | 53 µM | 70 µM | > 100 µM | 
29 | COc1ccc(C(C)=O)cc1-n1cnc2c(Cl)ncnc21 | > 57 µM |  | > 100 µM | 
30 | Cc1nc(Cl)c2[nH]c(=O)n(-c3cccc(C(C)(C)O)c3)c2n1 | 22 µM | 29 µM | > 100 µM | 
31 | OCc1cccc(-n2cnc3c(O)ncnc32)c1 | > 100 µM |  | > 100 µM | 
32 | CC(=O)c1cccc(-n2nnc3c(Cl)nc(C)nc32)c1 | > 44 µM |  | 44 µM | 
33 | CC(C)COc1cccc(-n2cnc3c(Cl)ncnc32)c1 | 29 µM | > 100 µM | > 100 µM | 
34 | COc1cccc(-n2cnc3c(Cl)ncnc32)c1 | 12 µM | 22 µM | > 100 µM | 
35 | Fc1cccc(F)c1[C@@H]1SCc2nc3cc(C(F)(F)F)ccc3n21 | 1.2 µM |  | > 100 µM | 
36 | CC(C)S(=O)(=O)n1c(N)nc2ccc(/C(=N/O)c3ccccc3)cc21 [ENVIROXIME] | 0.7 µM |  | > 100 µM | 
